Data taken from ChEMBL document CHEMBL1129082, “Approaches to short-acting neuromuscular blocking agents: nonsymmetrical bis-tetrahydroisoquinolinium mono- and diesters” (1996).

Key:
Felis catus [1] = assay: Vagal response in anesthetized cats; '++++' means significant inhibition in the absence of neuromuscular blockade; assay type: functional, organism-based
In short: (§1)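 Anesthetized cats given supplemental iv α-chloralose as needed, tracheally cannulated and ventilated with room air (20 mL/kg, 20 strokes/min), core temperature held at 37–38 °C. Right vagus crushed distal to the nodose ganglia and stimulated for 10 s every 5 min (20 Hz, 0.5 ms, 10–15 V supramaximal). Femoral arterial pressure recorded; heart rate taken from the ECG.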

Felis catus [2] = assay: Blockade duration is the time from injection to 95% control in anesthetized cats; assay type: functional
In short: (§2)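 Cats kept under chloralose anesthesia, with supplemental iv doses as needed. Trachea cannulated and ventilated with room air at 20 mL/kg and 20 strokes/min. Arterial pressure taken from a right femoral artery cannula, and heart rate from the ECG. Core temperature held at 37-38 °C by radiant heat.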

Felis catus [3] = assay: Effective dose for anesthetized cats; Range is 4-7 mg/Kg; assay type: functional
Felis catus [4] = assay: Vagal response in anesthetized cats; assay type: functional
In short: (§3)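 Chloralose-anesthetized, ventilated cats kept at 37-38 °C. Nerve stimulated for 10 s every 5 min at 20 Hz, 0.5 ms, supramaximal 10-15 V. Heart rate from the ECG and arterial pressure via a femoral cannula used as the vagal read-out.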

Felis catus [5] = assay: Effective dose for anesthetized cats; assay type: functional; in short: as §2
Felis catus [6] = assay: Vagal response in anesthetized cats; '++ ' means significant inhibition at ED95 or slightly higher doses; assay type: functional, organism-based; in short: as §3
Felis catus [7] = assay: Effective dose for anesthetized cats; Range is 0.3-0.4 mg/Kg; assay type: functional
Felis catus [8] = assay: Blockade duration is the time from injection to 95% control in anesthetized cats; Range is 7-8 min; assay type: functional; in short: as §2
Felis catus [9] = assay: Vagal response in anesthetized cats; '++++ ' means significant inhibition in the absence of neuromuscular blockade; assay type: functional, organism-based; in short: as §3
Felis catus [10] = assay: Effective dose for anesthetized cats; Range is 0.7-0.8 mg/Kg; assay type: functional; in short: as §2
Felis catus [11] = assay: Vagal response in anesthetized cats; '+++ ' means significant inhibition at doses that produce neuromuscular blockade; assay type: functional, organism-based; in short: as §1
Felis catus [12] = assay: Blockade duration is the time from injection to 95% control in anesthetized cats; Range is 8-12 min; assay type: functional; in short: as §2
Felis catus [13] = assay: Effective dose for anesthetized cats; Range is 0.12-0.20 mg/Kg; assay type: functional; in short: as §2
Felis catus [14] = assay: Blockade duration is the time from injection to 95% control in anesthetized cats; Range is 12-13 min; assay type: functional
Felis catus [15] = assay: Effective dose for anesthetized cats; Range is 0.3-0.5 mg/Kg; assay type: functional; in short: as §2
Felis catus [16] = assay: Neuromuscular blocking property by neostigmine reversal in anesthetized cats at dose of 0.55 mg/Kg; Not recorded; assay type: functional, organism-based
Felis catus [17] = assay: Blockade duration is the time from injection to 95% control in anesthetized cats; Range is 8-9 min; assay type: functional; in short: as §2
Felis catus [18] = assay: Effective dose for anesthetized cats; Range is 0.5-0.7 mg/Kg; assay type: functional; in short: as §2

Structure (SMILES): C=CC[N+]1(CCCCCCCCCOC(=O)CC[N+]2(C)CCC34c5c6ccc(OC)c5OC3[C@@H](OC)C=CC4[C@H]2C6)CCc2cc(OC)c(OC)cc2[C@H]1Cc1ccc(OC)c(OC)c1.[Br-].[Br-] (some centres not stated)
- Vagal response (Felis catus [1]): significant inhibition in the absence of neuromuscular blockade
- Blockade duration (Felis catus [2]): 3 min
- ED95 (Felis catus [3]): 4 mg/kg

Structure (SMILES): COc1ccc(C[C@@H]2c3cc(OC)c(OC)cc3CC[N+]2(C)CCC(=O)OCCCCCOC(=O)CC[N+]2(C)CCc3cc(OC)c(OC)cc3[C@H]2Cc2ccc(OC)c(OC)c2)cc1OC.O=S(=O)([O-])c1ccccc1.O=S(=O)([O-])c1ccccc1 (some centres not stated)
- Vagal response (Felis catus [4]): 0
- Blockade duration (Felis catus [2]): 14.6 min
- ED95 (Felis catus [5]): 0.16 mg/kg

Structure (SMILES): COc1ccc(C[C@@H]2c3cc(OC)c(OC)cc3CC[N+]2(C)CCCCCCCCCCCOC(=O)CC[N+]2(C)CCc3cc(OC)c(OC)c(OC)c3C2)cc1OC.[I-].[I-] (some centres not stated)
- Vagal response (Felis catus [6]): significant inhibition at ED95 or slightly higher doses
- Blockade duration (Felis catus [2]): 8 min
- ED95 (Felis catus [7]): 0.3 mg/kg

Structure (SMILES): COc1ccc(C[C@@H]2c3cc(OC)c(OC)cc3CC[N+]2(C)CCCCCCCCCCCOC(=O)CC[N+]2(C)CCc3cc(OC)c(OC)cc3C2)cc1OC.[I-].[I-] (some centres not stated)
- Vagal response (Felis catus [6]): significant inhibition at ED95 or slightly higher doses
- Blockade duration (Felis catus [8]): 8 min
- ED95 (Felis catus [5]): 0.3 mg/kg

Structure (SMILES): C=CC[N+]1(CCC(=O)OCCCCCCCCC[N+]2(CC=C)CCc3cc(OC)c(OC)cc3[C@H]2Cc2ccc(OC)c(OC)c2)CCc2c(cc(OC)c(OC)c2OC)C1.[Br-].[Br-] (some centres not stated)
- Vagal response (Felis catus [9]): significant inhibition in the absence of neuromuscular blockade
- Blockade duration (Felis catus [8]): 8 min
- ED95 (Felis catus [10]): 0.7 mg/kg

Structure (SMILES): COc1ccc(C[C@@H]2c3cc(OC)c(OC)cc3CC[N+]2(C)CCCCOC(=O)CCCCOC(=O)CC[N+]2(C)CCc3cc(OC)c(OC)c(OC)c3C2)cc1OC.[I-].[I-] (some centres not stated)
- Vagal response (Felis catus [11]): significant inhibition at doses that produce neuromuscular blockade
- Blockade duration (Felis catus [2]): 8 min
- ED95 (Felis catus [5]): 0.5 mg/kg

Structure (SMILES): COc1ccc(C[C@@H]2c3cc(OC)c(OC)cc3CC[N+]2(C)CCC(=O)OCCCCCCOC(=O)CC[N+]2(C)CCc3c(cc(OC)c(OC)c3OC)C2)cc1OC.[I-].[I-] (some centres not stated)
- Vagal response (Felis catus [4]): 0
- Blockade duration (Felis catus [12]): 12 min
- ED95 (Felis catus [13]): 0.12 mg/kg

Structure (SMILES): COc1ccc(C[C@@H]2c3cc(OC)c(OC)cc3CC[N+]2(C)CCCCCCCCCOC(=O)CC[N+]2(C)CCC34c5c6ccc(OC)c5OC3[C@@H](OC)C=CC4[C@H]2C6)cc1OC.[I-].[I-] (some centres not stated)
- Vagal response (Felis catus [11]): significant inhibition at doses that produce neuromuscular blockade
- Blockade duration (Felis catus [14]): 13 min
- ED95 (Felis catus [7]): 0.3 mg/kg

Structure (SMILES): COc1cc2c(c(OC)c1OC)C[N+](C)(CCC(=O)OCCCCCCOC(=O)CC[N+]1(C)CCc3cc(OC)c(OC)c(OC)c3C1)CC2.[I-].[I-] (configuration not stated)
- Vagal response (Felis catus [6]): significant inhibition at ED95 or slightly higher doses
- Blockade duration (Felis catus [2]): 8 min
- ED95 (Felis catus [15]): 0.3 mg/kg

Structure (SMILES): COc1ccc(C[C@@H]2c3cc(OC)c(OC)cc3CC[N+]2(C)CCCCCCCCCOC(=O)CC[N+]2(C)CCc3cc(OC)c(OC)cc3[C@H]2Cc2ccc(OC)c(OC)c2)cc1OC.[I-].[I-] (some centres not stated)
- Vagal response (Felis catus [4]): 0
- Blockade duration (Felis catus [2]): 15 min
- ED95 (Felis catus [5]): 0.1 mg/kg
- Neostigmine reversal (Felis catus [16]): Not recorded

Structure (SMILES): COc1ccc(C[C@@H]2c3cc(OC)c(OC)cc3CC[N+]2(C)CCCCCCCCCOC(=O)CC[N+]2(C)CCc3c(cc(OC)c(OC)c3OC)C2)cc1OC.[I-].[I-] (some centres not stated)
- Vagal response (Felis catus [6]): significant inhibition at ED95 or slightly higher doses
- Blockade duration (Felis catus [2]): 10 min
- ED95 (Felis catus [5]): 0.26 mg/kg

Structure (SMILES): COc1ccc(C[C@@H]2c3cc(OC)c(OC)cc3CC[N+]2(C)CCCCCCCCCCCOC(=O)CC[N+]2(C)CCc3c(cc(OC)c(OC)c3OC)C2)cc1OC.[I-].[I-] (some centres not stated)
- Vagal response (Felis catus [6]): significant inhibition at ED95 or slightly higher doses
- Blockade duration (Felis catus [17]): 9 min
- ED95 (Felis catus [18]): 0.5 mg/kg
